In ChEMBL document CHEMBL2010657, “Cytotoxic angucycline class glycosides from the deep sea actinomycete Streptomyces lusitanus SCSIO LR32” (J Nat Prod, 2012):

Legend:
Type in all cases: functional, cell-based
B16 = experiment: Cytotoxicity against mouse B16 cells after 48 hrs by MTT assay; settings: B16, 48 h
Procedure, shortened: (§1)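 Cells grown in RPMI 1640 with 10% FBS at 37 °C, 5% CO2. Seeded at 2 × 10^3 cells/well and allowed 12 h before adding compounds in DMSO at various concentrations. After 48 h exposure, MTT (1 mg/mL in PBS) added for 4 h at 37 °C. Formazan dissolved in DMSO and read at A550. Viability taken as treated/untreated A550 × 100. IC50 reported. 5-FU and doxorubicin served as positive controls.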

HepG2 = experiment: Cytotoxicity against human HepG2 cells after 48 hrs by MTT assay; settings: HepG2, 48 h; procedure, shortened: as §1
SW1990 = experiment: Cytotoxicity against human SW1990 cells after 48 hrs by MTT assay; settings: SW1990, 48 h; procedure, shortened: as §1
HeLa = experiment: Cytotoxicity against human HeLa cells after 48 hrs by MTT assay; procedure, shortened: as §1
NCI-H460 = experiment: Cytotoxicity against human NCI-H460 cells after 48 hrs by MTT assay; settings: NCI-H460, 48 h; procedure, shortened: as §1
MCF7 = experiment: Cytotoxicity against human MCF7 cells after 48 hrs by MTT assay; settings: MCF7, 48 h; procedure, shortened: as §1

Row | Compound | IC50 (B16) [µM] | IC50 (HepG2) [µM] | IC50 (SW1990) [µM] | IC50 (HeLa) [µM] | IC50 (NCI-H460) [µM] | IC50 (MCF7) [µM]
1 | O=c1[nH]cc(F)c(=O)[nH]1 [FLUOROURACIL] | 33 | 34 | 45 | 43 | 29 | 35
2 | COc1cccc2c1C(=O)c1c(O)c3c(c(O)c1C2=O)C[C@@](O)(C(=O)CO)C[C@@H]3O[C@H]1C[C@H](N)[C@H](O)[C@H](C)O1 [DOXORUBICIN] | 1.7 | 7.1 | > 100 | 5.3 | 11 | 6.9
3 | C[C@@H]1O[C@@H](O[C@H]2CC[C@H](O[C@H]3[C@H](O)C[C@H](c4ccc5c(c4O)C(=O)c4ccc(C[C@@](C)(O)CC(=O)O)c(O)c4C5=O)O[C@@H]3C)O[C@H]2C)CCC1=O [GRINCAMYCIN C] | > 100 | 31 | 31 | > 100 | > 100 | 11
4 | C[C@@H]1O[C@@H](O[C@H]2CC[C@H](O[C@@H]3C[C@H](C4=Cc5c(-c6ccc(O)cc6)c(=O)oc6c7c(c(O)c(c56)C4=O)C=C[C@]4(O)C[C@@](C)(O[C@H]5CC[C@H](O[C@H]6CCC(=O)[C@H](C)O6)[C@H](C)O5)CC(=O)[C@]74O)O[C@H](C)[C@H]3O)O[C@H]2C)CCC1=O [GRINCAMYCIN F] | > 100 | > 100 | > 100 | > 100 | > 100 | > 100
5 | C[C@@H]1O[C@@H](O[C@H]2CC[C@H](O[C@@](C)(CC(=O)O)Cc3ccc4c(c3O)C(=O)c3ccc([C@H]5C[C@H]6O[C@H]7CC(=O)[C@H](C)O[C@H]7O[C@@H]6[C@@H](C)O5)c(O)c3C4=O)O[C@H]2C)CCC1=O [GRINCAMYCIN D] | 9.7 | 9.7 | 22 | 12 | 30 | 6.1
6 | C[C@@H]1O[C@@H](O[C@H]2CC[C@H](O[C@H]3[C@H](O)C[C@H](c4ccc5c(c4O)C(=O)c4cc6c(c(O)c4C5=O)C[C@@](C)(O[C@H]4CC[C@H](O[C@H]5CCC(=O)[C@H](C)O5)[C@H](C)O4)CC6=O)O[C@@H]3C)O[C@H]2C)CCC1=O [GRINCAMYCIN E] | 5.4 | 11 | 16 | 11 | > 100 | 8.7
7 | C[C@@H]1O[C@@H](O[C@H]2CC[C@H](O[C@H]3[C@H](O)C[C@H](c4ccc5c(c4O)C(=O)C4=C(C5=O)[C@@]5(O)C(=O)C[C@](C)(O[C@H]6CC[C@H](O[C@H]7CCC(=O)[C@H](C)O7)[C@H](C)O6)C[C@@]5(O)C=C4)O[C@@H]3C)O[C@H]2C)CCC1=O [GRINCAMYCIN] | 1.1 | 5.3 | 6.4 | 5.3 | 11 | 2.1
8 | C[C@@H]1O[C@@H](O[C@H]2CC[C@H](O[C@H]3[C@H](O)C[C@H](c4ccc5c(c4O)C(=O)c4ccc(C[C@](C)(CC(=O)O)O[C@H]6CC[C@H](O[C@H]7CCC(=O)[C@H](C)O7)[C@H](C)O6)c(O)c4C5=O)O[C@@H]3C)O[C@H]2C)CCC1=O [GRINCAMYCIN B] | 2.1 | 8.5 | 11 | 6.4 | > 100 | 12
